Activity calls are given as the source filed them. The rule behind the calls is not given here.

Assay [1] concerns the target Tyrosine-protein kinase JAK1 (Homo sapiens) (UniProt P23458). Description: Inhibition of JAK1 domain2 in human SKCO1 cells at 1 uM after 4 hrs using biotin labeled IGDFGLTKAIETDKEYYTVK probe by mass-spectrometric analysis relative to control. The class given is cell-based.
For assay [2], the target named is T1, Dual specificity mitogen-activated protein kinase kinase 3 (Homo sapiens) (UniProt P46734).
T1 sequence (whole entry): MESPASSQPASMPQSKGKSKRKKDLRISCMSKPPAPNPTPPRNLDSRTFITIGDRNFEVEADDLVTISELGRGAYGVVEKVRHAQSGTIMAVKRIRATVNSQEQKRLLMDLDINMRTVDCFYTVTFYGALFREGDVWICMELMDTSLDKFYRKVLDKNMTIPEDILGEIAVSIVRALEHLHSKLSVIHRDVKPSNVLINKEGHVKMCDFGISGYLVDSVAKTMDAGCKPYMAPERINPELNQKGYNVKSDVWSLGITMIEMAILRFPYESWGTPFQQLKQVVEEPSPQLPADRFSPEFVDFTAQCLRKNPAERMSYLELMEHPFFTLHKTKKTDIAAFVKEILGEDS
The assay is described as follows: Inhibition of full length human MEK3 (1 to 318 residues) expressed in mammalian expression system assessed as enzyme activity at 1 uM by KINOMEScan assay relative to control. Details: scale not given: the % may be the effect or the level left. An outline of the steps:
(§1)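 In vitro ATP-site competition binding assay (KinomeScan) across a panel of 456 kinases. Compound was tested at 1 and 10 μM. The read-out is the binding inhibition score relative to control.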

Assay [3] addresses Mitogen-activated protein kinase kinase kinase 20 (Homo sapiens) (UniProt Q9NYL2). The assay is described as follows: Inhibition of human ZAK (1 to 331 residues) expressed in bacterial expression system assessed as enzyme activity at 10 uM by KINOMEScan assay relative to control. Details: scale not given: the % may be the effect or the level left. An outline of the steps:
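In vitro ATP-site competition binding assay across a panel of 456 kinases, with compound tested at 1 and 10 μM.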

Assay [4] concerns the target Serine/threonine-protein kinase RIO3 (Homo sapiens) (UniProt O14730). The assay is described as follows: Inhibition of full length human RIOK3 (1 to 519 residues) expressed in bacterial expression system assessed as enzyme activity at 1 uM by KINOMEScan assay relative to control. Details: scale not given: the % may be the effect or the level left. A digest of the protocol:
as §1

Assay [5] deals with Protein SET (Homo sapiens) (UniProt Q01105). The assay is described as follows: Binding affinity to SET in human NCI-H358 cells at 1 uM by mass spectrometry based pull down assay. The format is cell-based.
Chain of Protein SET (Homo sapiens) (Q01105 whole entry): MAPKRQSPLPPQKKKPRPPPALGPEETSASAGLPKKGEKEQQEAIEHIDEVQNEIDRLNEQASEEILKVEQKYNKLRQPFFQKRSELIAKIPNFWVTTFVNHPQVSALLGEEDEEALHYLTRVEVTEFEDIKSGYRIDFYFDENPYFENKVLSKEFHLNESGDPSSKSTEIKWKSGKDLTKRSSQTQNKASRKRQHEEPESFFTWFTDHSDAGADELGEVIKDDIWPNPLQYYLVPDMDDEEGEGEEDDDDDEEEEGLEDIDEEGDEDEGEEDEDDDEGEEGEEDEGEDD
In assay [6] the target is Ribosomal protein S6 kinase alpha-3 (Homo sapiens) (UniProt P51812). The assay is described as follows: Binding affinity to RPS6KA3 in human NCI-H358 cells at 1 uM by mass spectrometry based pull down assay. The format is cell-based.
The target of assay [7] is Mitogen-activated protein kinase kinase kinase 20 (Homo sapiens) (UniProt Q9NYL2). Description: Binding affinity to ZAK in human NCI-H23 cells at 1 uM by mass spectrometry based pull down assay. The format is cell-based.
Chain of Mitogen-activated protein kinase kinase kinase 20 (Homo sapiens) (Q9NYL2 2-800 limits assumed): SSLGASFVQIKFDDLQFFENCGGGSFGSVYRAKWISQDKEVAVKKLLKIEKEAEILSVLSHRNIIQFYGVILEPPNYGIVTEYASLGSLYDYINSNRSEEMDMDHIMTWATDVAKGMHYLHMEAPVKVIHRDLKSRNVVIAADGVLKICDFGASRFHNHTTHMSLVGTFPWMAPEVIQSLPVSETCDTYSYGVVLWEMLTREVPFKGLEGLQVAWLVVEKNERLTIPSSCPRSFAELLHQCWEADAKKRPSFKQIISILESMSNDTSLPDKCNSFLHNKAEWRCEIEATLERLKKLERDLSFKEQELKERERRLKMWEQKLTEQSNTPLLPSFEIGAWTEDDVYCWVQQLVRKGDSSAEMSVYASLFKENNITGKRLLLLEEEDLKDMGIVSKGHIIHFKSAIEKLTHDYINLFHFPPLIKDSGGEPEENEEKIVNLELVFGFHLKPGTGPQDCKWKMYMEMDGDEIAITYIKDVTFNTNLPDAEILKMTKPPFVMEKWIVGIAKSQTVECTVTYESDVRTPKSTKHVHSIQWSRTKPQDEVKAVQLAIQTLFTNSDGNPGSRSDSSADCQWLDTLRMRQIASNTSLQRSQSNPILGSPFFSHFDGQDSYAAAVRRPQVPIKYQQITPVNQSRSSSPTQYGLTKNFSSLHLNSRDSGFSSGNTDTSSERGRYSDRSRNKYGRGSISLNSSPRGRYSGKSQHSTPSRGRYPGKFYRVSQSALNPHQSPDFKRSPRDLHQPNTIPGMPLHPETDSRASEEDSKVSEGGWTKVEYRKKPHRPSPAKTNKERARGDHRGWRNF
In assay [8] the target is Cysteine and glycine-rich protein 1 (Homo sapiens) (UniProt P21291). Description: Binding affinity to CSRP1 in human NCI-H23 cells at 1 uM by mass spectrometry based pull down assay. The class given is cell-based.
The target of assay [9] is Replication factor C subunit 5 (Homo sapiens) (UniProt P40937). Description: Binding affinity to RFC5 in human NCI-H358 cells at 1 uM by mass spectrometry based pull down assay. The class given is cell-based.
Chain of Replication factor C subunit 5 (Homo sapiens) (P40937 whole entry): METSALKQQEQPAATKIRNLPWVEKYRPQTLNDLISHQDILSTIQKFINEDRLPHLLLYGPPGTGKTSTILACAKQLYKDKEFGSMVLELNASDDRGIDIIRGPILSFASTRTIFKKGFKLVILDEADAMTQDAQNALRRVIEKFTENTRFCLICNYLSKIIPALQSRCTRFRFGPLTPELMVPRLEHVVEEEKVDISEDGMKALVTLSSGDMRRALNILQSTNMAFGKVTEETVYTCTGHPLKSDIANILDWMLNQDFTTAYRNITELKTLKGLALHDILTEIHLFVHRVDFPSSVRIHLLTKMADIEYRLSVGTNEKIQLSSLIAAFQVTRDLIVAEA
Assay [10] concerns the target Elongation factor 1-gamma (Homo sapiens) (UniProt P26641). The assay is described as follows: Binding affinity to EEF1G in human NCI-H358 cells at 1 uM by mass spectrometry based pull down assay. The class given is cell-based.
Assay [11] deals with T2, 80S Ribosome (Homo sapiens) (UniProt P08865+P42677+P62753+P15880+P23396+P61247+P62701+P22090+P46782+P62081+P62241+P46781+P46783+P62280+P25398+P62277+P62263+P62841+P62244+P62249+P08708+P62269+P39019+P60866+P63220+P62266+P62847+P62851+P62854+P62979+P62857+P62273+P62861+P39023+P36578+P46777+Q02878+P18124+P62424+P62917+P32969+P27635+P62906+P62913+P30050+P26373+P40429+P50914+P61313+P18621+Q07020+Q02543+P84098+P46778+P35268+P62829+P62750+P83731+P61254+P61353+P46776+P46779+P47914+P62888+P62899+P62910+P49207+P42766+P18077+Q9Y3U8+P83881+P61927+P61513+P63173+P62891+P62945+P05388+P05386). The assay is described as follows: Binding affinity to RPS7 in human NCI-H23 cells at 1 uM by mass spectrometry based pull down assay. The format is cell-based.

The target in assay [12] is T2, 80S Ribosome (Homo sapiens). The assay is described as follows: Binding affinity to RPL8 in human NCI-H23 cells at 1 uM by mass spectrometry based pull down assay. The format is cell-based.
Assay [13] deals with 14-3-3 protein sigma (Homo sapiens) (UniProt P31947). Description: Binding affinity to SFN in human NCI-H23 cells at 1 uM by mass spectrometry based pull down assay. The class given is cell-based.
The target of assay [14] is Pyrroline-5-carboxylate reductase 2 (Homo sapiens) (UniProt Q96C36). Description: Binding affinity to PYCR2 in human NCI-H23 cells at 1 uM by mass spectrometry based pull down assay. The class given is cell-based.
The target in assay [15] is Cytochrome c (Homo sapiens) (UniProt P99999). Description: Binding affinity to CYCS in human NCI-H358 cells at 1 uM by mass spectrometry based pull down assay. The class given is cell-based.
Chain of Cytochrome c (Homo sapiens) (P99999 whole entry): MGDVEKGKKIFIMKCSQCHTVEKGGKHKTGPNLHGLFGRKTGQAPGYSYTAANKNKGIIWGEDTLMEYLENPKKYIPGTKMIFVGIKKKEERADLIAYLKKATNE
In assay [16] the target is Ubiquitin-like modifier-activating enzyme 1 (Homo sapiens) (UniProt P22314). The assay is described as follows: Binding affinity to UBA1 in human NCI-H23 cells at 1 uM by mass spectrometry based pull down assay. The format is cell-based.
Assay [17] concerns the target Amidophosphoribosyltransferase (Homo sapiens) (UniProt Q06203). The assay is described as follows: Binding affinity to PPAT in human NCI-H358 cells at 1 uM by mass spectrometry based pull down assay. The class given is cell-based.
In assay [18] the target is Glutamine--fructose-6-phosphate aminotransferase [isomerizing] 1 (Homo sapiens) (UniProt Q06210). The assay is described as follows: Binding affinity to GFPT1 in human NCI-H23 cells at 1 uM by mass spectrometry based pull down assay. The format is cell-based.
Assay [19] addresses Importin-5 (Homo sapiens) (UniProt O00410). The assay is described as follows: Binding affinity to IPO5 in human NCI-H23 cells at 1 uM by mass spectrometry based pull down assay. The class given is cell-based.
Assay [20] deals with Dual specificity mitogen-activated protein kinase kinase 2 (Homo sapiens) (UniProt P36507). The assay is described as follows: Binding affinity to MAP2K2 in human NCI-H358 cells at 1 uM by mass spectrometry based pull down assay. The format is cell-based.
The target in assay [21] is Acylamino-acid-releasing enzyme (Homo sapiens) (UniProt P13798). Description: Binding affinity to APEH in human NCI-H23 cells at 1 uM by mass spectrometry based pull down assay. The format is cell-based.
Chain of Acylamino-acid-releasing enzyme (Homo sapiens) (P13798 whole entry): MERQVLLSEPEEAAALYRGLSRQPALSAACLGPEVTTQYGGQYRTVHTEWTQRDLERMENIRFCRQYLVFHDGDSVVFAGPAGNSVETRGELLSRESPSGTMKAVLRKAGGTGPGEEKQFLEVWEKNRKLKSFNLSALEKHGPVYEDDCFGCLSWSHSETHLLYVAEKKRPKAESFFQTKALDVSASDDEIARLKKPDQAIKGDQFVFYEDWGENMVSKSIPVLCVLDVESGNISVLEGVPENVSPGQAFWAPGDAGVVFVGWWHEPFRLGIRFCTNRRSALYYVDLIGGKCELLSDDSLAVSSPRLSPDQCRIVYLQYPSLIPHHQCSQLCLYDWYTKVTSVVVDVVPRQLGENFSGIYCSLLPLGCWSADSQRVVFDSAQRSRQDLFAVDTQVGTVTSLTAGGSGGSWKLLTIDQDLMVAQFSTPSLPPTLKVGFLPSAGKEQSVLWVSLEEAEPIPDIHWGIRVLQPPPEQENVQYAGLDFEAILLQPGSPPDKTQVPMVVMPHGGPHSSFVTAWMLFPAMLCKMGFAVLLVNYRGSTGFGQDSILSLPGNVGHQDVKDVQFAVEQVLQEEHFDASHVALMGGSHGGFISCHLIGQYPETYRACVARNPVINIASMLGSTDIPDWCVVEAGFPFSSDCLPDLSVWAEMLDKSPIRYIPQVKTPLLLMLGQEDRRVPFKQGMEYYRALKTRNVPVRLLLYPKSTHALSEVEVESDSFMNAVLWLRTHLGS

Chain of Importin-5 (Homo sapiens) (O00410 whole entry): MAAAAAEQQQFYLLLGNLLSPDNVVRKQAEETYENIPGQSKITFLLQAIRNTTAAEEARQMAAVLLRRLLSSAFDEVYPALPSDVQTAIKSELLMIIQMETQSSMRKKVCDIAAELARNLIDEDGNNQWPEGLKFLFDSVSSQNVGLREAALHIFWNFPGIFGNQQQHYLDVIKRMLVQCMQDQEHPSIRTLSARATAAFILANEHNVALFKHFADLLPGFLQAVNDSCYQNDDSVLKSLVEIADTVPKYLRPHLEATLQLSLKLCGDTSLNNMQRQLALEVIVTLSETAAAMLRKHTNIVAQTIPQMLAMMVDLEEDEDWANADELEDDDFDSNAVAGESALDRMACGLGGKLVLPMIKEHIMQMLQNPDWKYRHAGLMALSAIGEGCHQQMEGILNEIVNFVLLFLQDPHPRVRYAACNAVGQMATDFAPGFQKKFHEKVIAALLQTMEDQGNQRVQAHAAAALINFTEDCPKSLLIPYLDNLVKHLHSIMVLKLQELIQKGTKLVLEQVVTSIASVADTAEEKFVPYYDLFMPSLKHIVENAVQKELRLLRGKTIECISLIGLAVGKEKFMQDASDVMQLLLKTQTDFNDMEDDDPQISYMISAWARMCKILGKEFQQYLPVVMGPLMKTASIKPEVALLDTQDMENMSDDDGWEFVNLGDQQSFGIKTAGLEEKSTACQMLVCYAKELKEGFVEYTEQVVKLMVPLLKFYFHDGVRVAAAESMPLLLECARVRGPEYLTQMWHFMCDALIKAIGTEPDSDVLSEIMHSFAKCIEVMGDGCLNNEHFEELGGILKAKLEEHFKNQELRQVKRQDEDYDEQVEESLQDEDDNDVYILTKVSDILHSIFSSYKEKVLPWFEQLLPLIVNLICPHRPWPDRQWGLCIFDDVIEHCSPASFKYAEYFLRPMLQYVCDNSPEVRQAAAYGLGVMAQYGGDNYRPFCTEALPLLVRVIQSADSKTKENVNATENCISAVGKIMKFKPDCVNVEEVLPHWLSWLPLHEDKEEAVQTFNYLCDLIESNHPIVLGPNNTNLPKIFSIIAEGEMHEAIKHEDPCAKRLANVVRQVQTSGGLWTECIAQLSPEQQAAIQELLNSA
Chain of Tyrosine-protein kinase JAK1 (Homo sapiens) (P23458 whole entry, the tested form may be a part): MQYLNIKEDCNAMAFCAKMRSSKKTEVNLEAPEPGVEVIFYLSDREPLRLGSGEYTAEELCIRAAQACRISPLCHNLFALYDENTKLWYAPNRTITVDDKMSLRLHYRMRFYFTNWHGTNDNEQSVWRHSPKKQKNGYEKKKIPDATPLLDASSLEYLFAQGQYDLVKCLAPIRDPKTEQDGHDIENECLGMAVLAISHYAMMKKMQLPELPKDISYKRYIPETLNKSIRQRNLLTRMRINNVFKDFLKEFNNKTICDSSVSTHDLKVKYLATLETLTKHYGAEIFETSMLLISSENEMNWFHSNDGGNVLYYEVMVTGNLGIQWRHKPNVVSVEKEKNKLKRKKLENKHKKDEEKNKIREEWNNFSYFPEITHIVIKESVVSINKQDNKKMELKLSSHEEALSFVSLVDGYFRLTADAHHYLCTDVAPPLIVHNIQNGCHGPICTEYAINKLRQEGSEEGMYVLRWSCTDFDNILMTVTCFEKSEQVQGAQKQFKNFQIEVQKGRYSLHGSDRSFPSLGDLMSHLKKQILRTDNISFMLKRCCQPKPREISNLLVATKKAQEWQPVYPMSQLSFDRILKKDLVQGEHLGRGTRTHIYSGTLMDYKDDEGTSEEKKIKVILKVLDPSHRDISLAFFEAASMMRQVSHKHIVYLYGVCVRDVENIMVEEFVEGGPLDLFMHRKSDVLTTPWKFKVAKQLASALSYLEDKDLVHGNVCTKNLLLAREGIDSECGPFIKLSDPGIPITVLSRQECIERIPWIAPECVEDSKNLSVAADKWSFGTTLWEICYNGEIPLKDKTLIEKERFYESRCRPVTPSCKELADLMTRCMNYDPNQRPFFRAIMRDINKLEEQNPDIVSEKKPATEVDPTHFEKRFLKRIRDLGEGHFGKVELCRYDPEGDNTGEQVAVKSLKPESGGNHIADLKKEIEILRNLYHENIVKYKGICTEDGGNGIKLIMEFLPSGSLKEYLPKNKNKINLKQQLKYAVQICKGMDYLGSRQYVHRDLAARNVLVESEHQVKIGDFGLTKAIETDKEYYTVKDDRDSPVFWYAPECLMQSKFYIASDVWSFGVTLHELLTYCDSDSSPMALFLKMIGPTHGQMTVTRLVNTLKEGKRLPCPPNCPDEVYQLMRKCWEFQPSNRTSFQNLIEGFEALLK
Chain of Amidophosphoribosyltransferase (Homo sapiens) (Q06203 whole entry): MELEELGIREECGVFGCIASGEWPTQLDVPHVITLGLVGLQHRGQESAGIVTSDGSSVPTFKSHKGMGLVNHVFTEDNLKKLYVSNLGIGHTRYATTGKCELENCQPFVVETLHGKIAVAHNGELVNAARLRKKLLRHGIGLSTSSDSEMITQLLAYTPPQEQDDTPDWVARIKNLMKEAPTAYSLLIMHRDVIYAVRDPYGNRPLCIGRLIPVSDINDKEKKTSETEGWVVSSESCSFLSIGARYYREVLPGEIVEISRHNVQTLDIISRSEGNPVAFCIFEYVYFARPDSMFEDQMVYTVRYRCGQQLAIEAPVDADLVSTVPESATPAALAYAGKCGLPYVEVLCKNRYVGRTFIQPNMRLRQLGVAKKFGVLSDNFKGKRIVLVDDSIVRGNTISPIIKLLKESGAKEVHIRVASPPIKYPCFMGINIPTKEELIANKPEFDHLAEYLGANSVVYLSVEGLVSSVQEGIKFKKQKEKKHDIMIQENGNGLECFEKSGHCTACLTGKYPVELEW

Usually inhibition stands for the change of the read-out against control, counted positive when it falls. In [1], `C=CC(=O)Nc1ccccc1Nc1nc(Nc2ccc(N3CCN(C)CC3)cc2)ncc1Cl` registered an inhibition of 2.6%.

As to `COc1cc(O)c2c(c1)/C=C/C[C@H](O)[C@H](O)C(=O)/C=C\C[C@H](C)OC2=O`, the Activity in [2] was found to be 22%; in [3], 2.2%; in assay [4], 74%.

For `C=CC(=O)Nc1ccccc1Nc1nc(Nc2ccc(N3CCN(CCOCCOCCOCCNC(=O)CCCC[C@@H]4SC[C@@H]5NC(=O)N[C@@H]54)CC3)cc2)ncc1Cl`, the outcome in assay [5], in assay [6], in assay [7], in [8], in assay [9] and in assay [10] was Active. The outcome in assay [11], in assay [12], in assay [13], in assay [14], in [15] and in assay [16] was Active. The outcome in assay [17], in assay [18], in assay [19], in [20] and in assay [21] was Active.
